ChEMBL document CHEMBL3414471 (J Med Chem, 2015)
Active and inactive are the calls of the source. No cut-off for these calls is given here.

Legend:
[1] = target: CYP2C19 (Homo sapiens, UniProt P33261); assay: Inhibition of human CYP2C19 using omeprazole as substrate at 10 uM; format: ADME; conditions: probe omeprazole
[2] = tested on: Salmonella typhimurium; assay: Mutagenic activity in Salmonella typhimurium TA1535 at 10 to 100 uM by ames test; format: toxicity, organism-based; conditions: salmonella enterica subsp. enterica serovar typhimurium
Summary of the method: (§1)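 Ames fluctuation test in Salmonella strains TA98, TA100, TA1535 and TA1537, with and without S9, at 10, 50 and 100 µM; scored negative or positive.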

[3] = Drug uptake in CD1 mouse brain at 10 mg/kg, ip after 0.5 hrs; format: ADME, organism-based; parameters: dose 10 mg/kg, route intraperitoneal; conditions: read-out: Drug uptake
Summary of the method: (§2)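 CD1 mice received a single 10 mg/kg ip dose formulated in pure water. Brain (ng/g) and plasma (ng/mL) levels were measured at 0.5 and 2 h. Brain/plasma ratio assumed a brain tissue density of 1 g/mL.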

[4] = tested on: Salmonella typhimurium; assay: Mutagenic activity in Salmonella typhimurium TA1537 at 10 to 100 uM by ames test; format: toxicity, organism-based; conditions: salmonella enterica subsp. enterica serovar typhimurium; summary of the method: as §1
[5] = target: T1, 5-hydroxytryptamine receptor 2A (Homo sapiens, UniProt P28223); assay: Agonist activity at human 5-HT2A receptor expressed in HEK293 cells assessed as calcium flux by FLIPR assay relative to 5-HT; format: functional, cell-based
T1 sequence (P28223 whole entry): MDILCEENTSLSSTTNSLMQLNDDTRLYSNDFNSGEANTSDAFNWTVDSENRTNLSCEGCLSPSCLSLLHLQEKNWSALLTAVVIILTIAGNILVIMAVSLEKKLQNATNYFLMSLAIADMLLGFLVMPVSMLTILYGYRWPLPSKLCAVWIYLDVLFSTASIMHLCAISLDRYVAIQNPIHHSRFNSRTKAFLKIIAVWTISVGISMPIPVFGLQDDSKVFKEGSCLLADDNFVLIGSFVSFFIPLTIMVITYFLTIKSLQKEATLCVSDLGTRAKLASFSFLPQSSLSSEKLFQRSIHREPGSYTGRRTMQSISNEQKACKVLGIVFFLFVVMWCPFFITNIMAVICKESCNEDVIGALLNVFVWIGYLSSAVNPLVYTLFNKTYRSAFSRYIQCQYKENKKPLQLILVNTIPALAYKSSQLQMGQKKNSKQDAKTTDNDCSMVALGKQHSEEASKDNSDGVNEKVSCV
Summary of the method: (§3)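 Flp-In-293 cells stably expressing human 5-HT2A, 5-HT2B or 5-HT2C-INI; grown 24–48 h in DMEM/10% dialyzed FBS, plated on poly-L-Lys at 12000 cells/well in 1% dialyzed FBS for 24 h. Loaded 1 h at 37 °C with calcium dye in HBSS, 20 mM Hepes pH 7.40, 2.5 mM probenecid.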

[6] = target: T2, 5-hydroxytryptamine receptor 2C (Homo sapiens) (UniProt P28335); assay: Agonist activity at human 5-HT2C receptor expressed in HEK293 cells assessed as calcium flux by FLIPR assay relative to 5-HT; format: functional, cell-based; summary of the method: as §3
T2 sequence (whole entry): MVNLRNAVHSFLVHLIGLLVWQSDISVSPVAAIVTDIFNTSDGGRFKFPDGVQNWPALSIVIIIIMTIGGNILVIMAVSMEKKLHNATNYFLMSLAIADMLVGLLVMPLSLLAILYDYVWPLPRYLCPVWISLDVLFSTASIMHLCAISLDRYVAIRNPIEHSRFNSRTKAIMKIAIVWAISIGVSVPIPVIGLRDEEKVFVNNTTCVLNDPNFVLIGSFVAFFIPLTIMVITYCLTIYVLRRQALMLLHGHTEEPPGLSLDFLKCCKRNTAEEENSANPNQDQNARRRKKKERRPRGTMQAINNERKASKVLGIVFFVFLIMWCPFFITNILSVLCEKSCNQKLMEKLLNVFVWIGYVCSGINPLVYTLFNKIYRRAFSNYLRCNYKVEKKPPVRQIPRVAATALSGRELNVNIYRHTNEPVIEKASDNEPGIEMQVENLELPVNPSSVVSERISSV

[7] = tested on: Mus musculus; assay: Antipsychotic activity in C57BL/6J mouse assessed as reduction of amphetamine-induced locomotor activity at 10 to 20 mg/kg, ip administered 15 mins prior to amphetamine challenge measured for 105 mins by open field test relative to vehicle-treated control; format: functional, organism-based
[8] = tested on: Salmonella typhimurium; assay: Mutagenic activity in Salmonella typhimurium TA98 at 10 to 100 uM by ames test; format: toxicity, organism-based; conditions: salmonella enterica subsp. enterica serovar typhimurium; summary of the method: as §1
[9] = Drug uptake in CD1 mouse brain at 10 mg/kg, ip after 2 hrs; format: ADME, organism-based; parameters: dose 10 mg/kg, route intraperitoneal; conditions: read-out: Drug uptake; summary of the method: as §2
[10] = tested on: Salmonella typhimurium; assay: Mutagenic activity in Salmonella typhimurium TA98 at 10 to 100 uM by ames test in presence of S9 mixture; format: toxicity, organism-based; conditions: salmonella enterica subsp. enterica serovar typhimurium; summary of the method: as §1
[11] = tested on: Salmonella typhimurium; assay: Mutagenic activity in Salmonella typhimurium TA100 at 10 to 100 uM by ames test; format: toxicity, organism-based; conditions: salmonella enterica subsp. enterica serovar typhimurium; summary of the method: as §1
[12] = target: T3, 5-hydroxytryptamine receptor 2B (Homo sapiens, UniProt P41595); assay: Agonist activity at human 5-HT2B receptor expressed in HEK293 cells assessed as calcium flux by FLIPR assay relative to 5-HT; format: functional, cell-based; summary of the method: as §3
T3 sequence (P41595 whole entry): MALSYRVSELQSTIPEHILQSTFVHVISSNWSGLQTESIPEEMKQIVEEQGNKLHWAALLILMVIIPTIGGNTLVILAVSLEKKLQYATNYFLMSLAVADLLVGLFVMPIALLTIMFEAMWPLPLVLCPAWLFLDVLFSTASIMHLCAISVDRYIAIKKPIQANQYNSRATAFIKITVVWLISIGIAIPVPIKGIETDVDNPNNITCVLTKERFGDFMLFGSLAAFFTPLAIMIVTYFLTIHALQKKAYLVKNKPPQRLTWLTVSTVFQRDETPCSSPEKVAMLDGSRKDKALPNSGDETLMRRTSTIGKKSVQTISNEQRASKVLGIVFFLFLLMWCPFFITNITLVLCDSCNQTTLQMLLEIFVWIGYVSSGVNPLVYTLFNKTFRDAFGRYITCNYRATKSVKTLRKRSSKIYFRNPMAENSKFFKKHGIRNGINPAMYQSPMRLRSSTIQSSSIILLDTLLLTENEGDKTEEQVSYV

[13] = target: T4, 5-hydroxytryptamine receptor 2C (Homo sapiens, UniProt P28335); assay: Agonist activity at human 5-HT2C receptor expressed in HEK293 cells assessed as calcium flux by FLIPR assay; format: functional, cell-based
T4 sequence (P28335 whole entry): T2 sequence (whole entry)

[14] = tested on: Salmonella typhimurium; assay: Mutagenic activity in Salmonella typhimurium TA1537 at 10 to 100 uM by ames test in presence of S9 mixture; format: toxicity, organism-based; conditions: salmonella enterica subsp. enterica serovar typhimurium; summary of the method: as §1
[15] = target: CYP3A (Homo sapiens, UniProt P08684+P20815+P24462+Q9HB55); assay: Inhibition of human CYP3A using midazolam as substrate at 10 uM; format: ADME; conditions: probe midazolam
Summary of the method: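 Human liver microsomes, test compound at 10 µM, midazolam as CYP3A substrate; percent inhibition reported; run by a contract lab.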

[16] = Permeability from basolateral to apical side in human Caco2 cells at pH 7.4; format: ADME, cell-based; conditions: caco-2, pH 7.4
Summary of the method: (§4)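 Caco-2 monolayer permeability measured A–B and B–A in pH 7.4 buffer, reported as ×10−6 cm/s; A–B/B–A ratio derived from these.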

[17] = tested on: Liver microsome; assay: Metabolic stability in human liver microsomes; format: ADME
Summary of the method: (§5)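 Incubation with human or CD-1 mouse liver microsomes for 1 h; stability expressed as % parent compound remaining.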

[18] = target: T1, 5-hydroxytryptamine receptor 2A; assay: Agonist activity at human 5-HT2A receptor expressed in HEK293 cells assessed as calcium flux by FLIPR assay; format: functional, cell-based
[19] = tested on: Salmonella typhimurium; assay: Mutagenic activity in Salmonella typhimurium TA100 at 10 to 100 uM by ames test in presence of S9 mixture; format: toxicity, organism-based; conditions: salmonella enterica subsp. enterica serovar typhimurium; summary of the method: as §1
[20] = target: CYP2D6 (Homo sapiens, UniProt P10635); assay: Inhibition of human CYP2D6 using dextromethorphan as substrate at 10 uM; format: ADME; conditions: probe dextromethorphan
Chain of CYP2D6 (P10635 whole entry): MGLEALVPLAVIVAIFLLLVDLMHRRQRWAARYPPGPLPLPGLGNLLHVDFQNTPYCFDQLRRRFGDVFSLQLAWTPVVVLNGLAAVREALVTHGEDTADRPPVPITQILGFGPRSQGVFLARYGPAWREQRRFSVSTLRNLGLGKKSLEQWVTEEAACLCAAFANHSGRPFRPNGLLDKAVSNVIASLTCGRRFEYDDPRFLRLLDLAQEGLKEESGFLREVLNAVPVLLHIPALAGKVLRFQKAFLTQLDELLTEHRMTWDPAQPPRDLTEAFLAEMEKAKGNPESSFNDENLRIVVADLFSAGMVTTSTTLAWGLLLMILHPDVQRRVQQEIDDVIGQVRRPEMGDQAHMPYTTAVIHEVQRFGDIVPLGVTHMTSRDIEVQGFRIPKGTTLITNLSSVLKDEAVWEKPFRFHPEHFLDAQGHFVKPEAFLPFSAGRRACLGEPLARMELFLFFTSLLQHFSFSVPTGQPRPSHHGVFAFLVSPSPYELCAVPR

[21] = Permeability from apical to basolateral side in human Caco2 cells at pH 7.4; format: ADME, cell-based; conditions: caco-2, pH 7.4; summary of the method: as §4
[22] = Plasma protein binding in human at 10 uM; format: ADME, cell-free
Summary of the method: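 Human plasma protein binding determined at 10 µM compound, expressed as % bound.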

[23] = tested on: Liver; assay: Metabolic stability in mouse liver microsomes; format: ADME; summary of the method: as §5
[24] = tested on: Salmonella typhimurium; assay: Mutagenic activity in Salmonella typhimurium TA1535 at 10 to 100 uM by ames test in presence of S9 mixture; format: toxicity, organism-based; conditions: salmonella enterica subsp. enterica serovar typhimurium; summary of the method: as §1
[25] = target: T3, 5-hydroxytryptamine receptor 2B; assay: Agonist activity at human 5-HT2B receptor expressed in HEK293 cells assessed as calcium flux by FLIPR assay; format: functional, cell-based
[26] = target: T5, CYP2B6 (Homo sapiens, UniProt P20813); assay: Inhibition of human CYP2B6 using bupropion as substrate at 10 uM; format: ADME; conditions: probe bupropion
T5 sequence (P20813 whole entry): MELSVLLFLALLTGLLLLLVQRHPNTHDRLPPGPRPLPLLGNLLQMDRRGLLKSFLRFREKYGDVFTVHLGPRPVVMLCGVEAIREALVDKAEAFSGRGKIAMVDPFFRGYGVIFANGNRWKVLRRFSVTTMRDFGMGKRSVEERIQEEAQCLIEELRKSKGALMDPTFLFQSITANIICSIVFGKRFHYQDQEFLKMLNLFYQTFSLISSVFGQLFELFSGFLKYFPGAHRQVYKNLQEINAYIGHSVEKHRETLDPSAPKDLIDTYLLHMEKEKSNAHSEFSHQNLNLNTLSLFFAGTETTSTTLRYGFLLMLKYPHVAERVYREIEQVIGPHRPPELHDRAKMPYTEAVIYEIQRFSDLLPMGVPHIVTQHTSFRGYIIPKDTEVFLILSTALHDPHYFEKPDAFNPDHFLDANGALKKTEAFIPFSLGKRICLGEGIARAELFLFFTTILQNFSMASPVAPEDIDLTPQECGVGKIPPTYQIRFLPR

[27] = target: CYP2C9 (Homo sapiens, UniProt P11712); assay: Inhibition of human CYP2C9 using diclofenac as substrate at 10 uM; format: ADME; conditions: probe diclofenac
Chain of CYP2C9 (P11712 whole entry): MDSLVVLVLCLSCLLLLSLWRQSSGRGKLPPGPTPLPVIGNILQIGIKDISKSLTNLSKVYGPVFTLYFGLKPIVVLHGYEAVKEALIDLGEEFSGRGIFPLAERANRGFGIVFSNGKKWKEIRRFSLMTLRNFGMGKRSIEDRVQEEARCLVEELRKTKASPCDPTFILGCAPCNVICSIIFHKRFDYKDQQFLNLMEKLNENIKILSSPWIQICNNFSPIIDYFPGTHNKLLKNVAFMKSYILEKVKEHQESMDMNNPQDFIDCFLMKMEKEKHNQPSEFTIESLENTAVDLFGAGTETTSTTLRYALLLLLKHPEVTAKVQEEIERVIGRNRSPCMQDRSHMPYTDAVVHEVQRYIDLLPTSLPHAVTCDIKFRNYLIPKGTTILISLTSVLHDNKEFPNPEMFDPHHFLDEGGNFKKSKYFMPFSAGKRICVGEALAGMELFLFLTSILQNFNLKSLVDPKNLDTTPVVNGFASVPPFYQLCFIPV

[28] = Plasma concentration in CD1 mouse at 10 mg/kg, ip after 2 hrs; format: ADME, organism-based; parameters: dose 10 mg/kg, route intraperitoneal; summary of the method: as §2
[29] = Plasma concentration in CD1 mouse at 10 mg/kg, ip after 0.5 hrs; format: ADME, organism-based; parameters: dose 10 mg/kg, route intraperitoneal; summary of the method: as §2
[30] = tested on: Nucleic Acid; assay: Ratio of drug uptake from brain to plasma in CD1 mouse at 10 mg/kg, ip after 0.5 hrs; format: ADME, organism-based; parameters: dose 10 mg/kg, route intraperitoneal
[31] = tested on: Nucleic Acid; assay: Ratio of drug uptake from brain to plasma in CD1 mouse at 10 mg/kg, ip after 2 hrs; format: ADME, organism-based; parameters: dose 10 mg/kg, route intraperitoneal
[32] = target: Voltage-gated inwardly rectifying potassium channel KCNH2 (Homo sapiens, UniProt Q12809); assay: Inhibition of human ERG channel expressed in CHO cells by patch clamp method; format: cell-based
Chain of Voltage-gated inwardly rectifying potassium channel KCNH2 (Q12809 whole entry): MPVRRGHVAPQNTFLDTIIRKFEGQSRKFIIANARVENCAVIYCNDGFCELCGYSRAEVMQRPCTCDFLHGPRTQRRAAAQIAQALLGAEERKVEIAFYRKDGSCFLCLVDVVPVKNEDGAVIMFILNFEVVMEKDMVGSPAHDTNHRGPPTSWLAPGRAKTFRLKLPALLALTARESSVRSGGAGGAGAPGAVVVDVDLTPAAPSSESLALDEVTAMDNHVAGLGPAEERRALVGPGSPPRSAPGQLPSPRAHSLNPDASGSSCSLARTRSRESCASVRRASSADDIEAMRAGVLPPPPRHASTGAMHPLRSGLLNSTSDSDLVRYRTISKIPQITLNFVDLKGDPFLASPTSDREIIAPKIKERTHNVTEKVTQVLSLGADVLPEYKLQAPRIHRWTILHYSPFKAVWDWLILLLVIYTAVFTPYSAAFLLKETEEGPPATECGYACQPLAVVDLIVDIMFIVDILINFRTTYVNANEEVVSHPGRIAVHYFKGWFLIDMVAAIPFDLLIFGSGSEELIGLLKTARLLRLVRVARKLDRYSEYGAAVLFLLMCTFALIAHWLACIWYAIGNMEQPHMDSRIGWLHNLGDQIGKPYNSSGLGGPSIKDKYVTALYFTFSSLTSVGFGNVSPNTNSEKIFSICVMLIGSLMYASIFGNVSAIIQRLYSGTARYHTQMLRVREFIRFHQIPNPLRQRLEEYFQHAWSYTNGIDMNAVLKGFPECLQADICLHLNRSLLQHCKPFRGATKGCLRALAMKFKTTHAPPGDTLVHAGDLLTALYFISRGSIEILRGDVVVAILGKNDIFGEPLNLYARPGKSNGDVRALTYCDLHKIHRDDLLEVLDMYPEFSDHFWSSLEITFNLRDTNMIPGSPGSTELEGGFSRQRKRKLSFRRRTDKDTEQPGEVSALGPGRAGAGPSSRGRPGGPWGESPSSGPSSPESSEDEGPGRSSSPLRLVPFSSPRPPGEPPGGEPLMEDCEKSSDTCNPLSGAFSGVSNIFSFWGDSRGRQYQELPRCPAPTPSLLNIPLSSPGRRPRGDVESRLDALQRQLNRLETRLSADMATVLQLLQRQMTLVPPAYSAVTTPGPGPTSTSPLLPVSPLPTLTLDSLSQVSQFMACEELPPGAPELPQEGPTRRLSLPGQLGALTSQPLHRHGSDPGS

[33] = Efflux ratio of permeability from apical to basolateral side over basolateral to apical side in human Caco2 cells at pH 7.4; format: ADME, cell-based; conditions: caco-2, pH 7.4
[34] = target: T1, 5-hydroxytryptamine receptor 2A; assay: Agonist activity at human 5-HT2A receptor expressed in HEK293 cells assessed as calcium flux at 10 uM by FLIPR assay; format: functional, cell-based
Summary of the method: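 Flp-In-293 cells stably expressing human 5-HT2A, 5-HT2B or 5-HT2C-INI, grown in DMEM with 10% dialyzed FBS, then plated for 24 h in 1% dialyzed FBS. Cells were loaded 1 h at 37 °C with calcium dye in Hepes-buffered HBSS, pH 7.40, containing 2.5 mM probenecid. FLIPR read 10 s baseline, then 120 s after drug addition.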

[35] = tested on: Mus musculus; assay: Antipsychotic activity in C57BL/6J mouse assessed as reduction of amphetamine-induced locomotor activity administered ip 15 mins prior to amphetamine challenge measured for 105 mins by open field test relative to vehicle-treated control; format: functional, organism-based
[36] = species on record: Homo sapiens; assay: Selectivity ratio of EC50 for human 5-HT2B receptor to EC50 for human 5HT2C receptor

Chain of CYP2C19 (P33261 whole entry): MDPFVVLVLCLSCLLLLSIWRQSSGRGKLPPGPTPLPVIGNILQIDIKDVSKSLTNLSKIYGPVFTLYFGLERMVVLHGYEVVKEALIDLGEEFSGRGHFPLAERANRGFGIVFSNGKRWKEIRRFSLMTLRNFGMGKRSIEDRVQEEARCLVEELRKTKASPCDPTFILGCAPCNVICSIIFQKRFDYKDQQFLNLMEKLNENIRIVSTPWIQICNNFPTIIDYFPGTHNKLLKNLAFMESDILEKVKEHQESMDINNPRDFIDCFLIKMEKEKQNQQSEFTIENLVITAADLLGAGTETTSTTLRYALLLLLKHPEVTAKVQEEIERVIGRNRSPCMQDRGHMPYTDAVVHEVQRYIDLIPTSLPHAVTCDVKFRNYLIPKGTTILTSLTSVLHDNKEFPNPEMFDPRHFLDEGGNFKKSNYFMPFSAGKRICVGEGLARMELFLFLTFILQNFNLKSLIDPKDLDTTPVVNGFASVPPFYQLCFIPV

| SMILES | inhibition at 10 µM [1] [%] | Activity [2] | concentration at 0.5 h [3] [ng/g] | Activity [4] | Emax [6] [%] | Activity [8] | concentration at 2 h [9] [ng/g] | Activity [10] | Activity [11] | Emax [12] [%] | EC50 [13] [nM] | Activity [14] | inhibition at 10 µM [15] [%] | permeability [16] [×10⁻⁶ cm/s] | Stability [17] [%] | Activity [19] | inhibition at 10 µM [20] [%] | permeability [21] [×10⁻⁶ cm/s] | PPB [22] [%] | EC50 [25] [nM] | other results |
| --- | --- | --- | --- | --- | --- | --- | --- | --- | --- | --- | --- | --- | --- | --- | --- | --- | --- | --- | --- | --- | --- |
| Cl.NC[C@H]1C[C@@H]1c1cc(Cl)ccc1OCCF | 21 | Non-toxic | 12800 | Non-toxic | 86 | Non-toxic | 13400 | Non-toxic | Non-toxic | 31 | 32 | Non-toxic | 22 | 17.5 | 95 | Non-toxic | 79 | 35.5 | 57 | 632 | Emax [5]: 35%; Activity [7]: Active; EC50 [18]: 1480 nM; Stability [23]: 74%; Activity [24]: Non-toxic; inhibition at 10 µM [26]: 58%; inhibition at 10 µM [27]: 33%; concentration at 2 h [28]: 874 ng/mL; concentration at 0.5 h [29]: 1200 ng/mL |
| C=C(F)COc1ccc(Cl)cc1[C@H]1C[C@@H]1CN.Cl | 33 | Non-toxic | 17500 | Non-toxic | 81 | Non-toxic | 14700 | Non-toxic | Non-toxic | 27 | 133 | Non-toxic | 27 | 10.8 | 80 | Non-toxic | 80 | 38.3 | 68 | 1690 | BPR [30]: 12.1; BPR [31]: 16.2; IC50 [32]: 3.98 µM; Ratio [33]: 3.5; Activity [34]: inactive; Activity [35]: Dose-dependent effect; Stability [23]: 62%; Activity [24]: Non-toxic; inhibition at 10 µM [26]: 77%; inhibition at 10 µM [27]: 51%; concentration at 2 h [28]: 903 ng/mL; concentration at 0.5 h [29]: 1440 ng/mL |
| CCCOc1ccc(Cl)cc1[C@H]1C[C@@H]1CN |  |  |  |  | 72 |  |  |  |  | 25 | 103 |  |  |  |  |  |  |  |  | 3440 | Ratio EC50 [36]: 33; Activity [34]: inactive |
